Active and inactive are the calls of the source. No cut-off for these calls is given here.
What was measured:
[1] = system: Staphylococcus aureus; experiment: Antimicrobial activity against methicillin-resistant Staphylococcus aureus 25762 assessed as biofilm formation at 100 uM after 48 hrs by crystal violet staining-based spectrophotometry relative to control; format: functional
[2] = system: Streptococcus mutans; experiment: Antimicrobial activity against Streptococcus mutans 240 assessed as biofilm formation at 100 uM after 48 hrs by crystal violet staining-based spectrophotometry relative to control; format: functional
Procedure, shortened: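 Single-concentration screen in a modified biofilm-formation assay. Compound at 100 µM. Biofilm formed is expressed as a percentage of the negative control. Values are the mean of three independent experiments.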

[3] = system: Pseudomonas aeruginosa; experiment: Antimicrobial activity against Pseudomonas aeruginosa 6121 assessed as inhibition of biofilm formation after 24 hrs by crystal violet staining-based spectrophotometry; format: functional, organism-based
[4] = system: Staphylococcus aureus; experiment: Antimicrobial activity against methicillin-resistant Staphylococcus aureus 25762 assessed as inhibition of biofilm formation after 48 hrs by crystal violet staining-based spectrophotometry; format: functional
[5] = system: Streptococcus mutans; experiment: Antimicrobial activity against Streptococcus mutans 240 assessed as inhibition of biofilm formation after 48 hrs by crystal violet staining-based spectrophotometry; format: functional

SMILES | Activity [1] | Activity [2] | inhibition [3] | MBIC50 [4] [µM] | MBIC50 [5] [µM]
Cl.Nc1nc(-c2cccc(NC(=O)c3cc4cc([N+](=O)[O-])ccc4[nH]3)c2)c[nH]1 | inactive | 33.3% | inactive | – | –
Cl.Nc1nc(-c2ccc(NC(=O)c3cc4ccccc4[nH]3)cc2)c[nH]1 | 11.1% | 8.1% | inactive | 90 | 60
Cl.Nc1nc(-c2cccc(NC(=O)c3cc4cc(O)ccc4[nH]3)c2)c[nH]1 | inactive | 53.4% | inactive | – | –
Cl.Nc1nc(-c2cccc(NC(=O)c3cc4cc(F)ccc4[nH]3)c2)c[nH]1 | inactive | 8.7% | inactive | – | –
Cl.Nc1nc(-c2ccc(NC(=O)c3cc4cc(Cl)ccc4[nH]3)cc2)c[nH]1 | inactive | 38.2% | inactive | – | –
CC(C)(C)OC(=O)n1cc(-c2cccc(NC(=O)c3cc4ccccc4[nH]3)c2)nc1N | inactive | 30.6% | inactive | – | –
CC(C)(C)OC(=O)n1cc(-c2cccc(NC(=O)c3cc4cc(OC(F)(F)F)ccc4[nH]3)c2)nc1N | inactive | inactive | inactive | – | –
COc1ccc2[nH]c(C(=O)Nc3cccc(-c4c[nH]c(N)n4)c3)cc2c1.Cl | inactive | 10.5% | inactive | – | –
Nc1nc(/C=C/CNC(=O)c2cc3ccccc3[nH]2)c[nH]1 | inactive | inactive | inactive | – | –
Cl.Nc1nc(-c2cccc(NC(=O)c3cc4cc(Cl)ccc4[nH]3)c2)c[nH]1 | 44% | 6.8% | inactive | – | –
Cl.Nc1nc(-c2cccc(NC(=O)c3cc4cc(OCc5ccccc5)ccc4[nH]3)c2)c[nH]1 | 31.4% | 8.2% | inactive | – | –
Cl.Nc1nc(-c2cccc(NC(=O)c3cc4sccc4[nH]3)c2)c[nH]1 | 23% | 10.1% | inactive | 90 | 60
Cl.Nc1nc(-c2cccc(NC(=O)c3c[nH]c4ccccc34)c2)c[nH]1 | inactive | 23.9% | inactive | – | –
CC(C)(C)OC(=O)n1cc(-c2cccc(NC(=O)c3cc4cc(N)ccc4[nH]3)c2)nc1N | inactive | inactive | inactive | – | –
Nc1nc(/C=C/CNC(=O)c2cc3cc(F)ccc3[nH]2)c[nH]1 | 8.1% | 18.7% | inactive | 60 | 60
Cl.Nc1nc(-c2cccc(NC(=O)c3cc4ccccc4[nH]3)c2)c[nH]1 | 13.9% | 14.2% | inactive | – | –
Cl.Nc1nc(-c2ccc(NC(=O)c3cc4cc(F)ccc4[nH]3)cc2)c[nH]1 | 10.9% | 3.9% | inactive | 60 | 50
Nc1ncc(/C=C/CNC(=O)c2cc(Br)c(Br)[nH]2)[nH]1 [OROIDIN] | inactive | 18% | – | – | –
CC(C)(C)OC(=O)n1cc(-c2cccc(NC(=O)c3cc4cc(O)ccc4[nH]3)c2)nc1N | inactive | 57.6% | inactive | – | –
CNc1nc(-c2cccc(NC(=O)c3cc4ccccc4[nH]3)c2)c[nH]1.Cl | 19.1% | 8.8% | inactive | 70 | 80
Nc1ccc2[nH]c(C(=O)Nc3cccc(-c4c[nH]c(N)n4)c3)cc2c1 | inactive | inactive | inactive | – | –

Source: ChEMBL document CHEMBL3259692, “Inhibition of biofilm formation by conformationally constrained indole-based analogues of the marine alkaloid oroidin” (2014)
